Calls of active or inactive are those of the source.
Key:
[1] = Inhibition of HedgeHog pathway in mouse C3H10T1/2 cells assessed as inhibition of 20-(S)-hydroxysterol/22-(S)-hydroxysterol-induced osteoblastic differentiation after 72 hrs by alkaline phosphatase assay; conditions: C3H 10T1/2, 72 h
in vitro = conditions: human
[2] = Volume of distribution in Beagle dog at 1 mg/kg, iv; type: ADME, organism-based, Canis lupus familiaris; design: dose 1 mg/kg, route intravenous; conditions: in vivo
How it was run: (§1)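 Plasma sampled at 0.083-24 h (T_last 24 h), protein-precipitated with acetonitrile containing jervine internal standard, and quantified by LC/MS/MS. Parameters taken from the concentration-time profile.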

Mus musculus [3] = assay: Antitumor activity against Ptc+/- Hic+/- mouse B837Tx cells allografted in NOD/SCID mouse assessed as median time to unmeasurable tumor volume at 25 mg/kg, po administered daily for 21 days; type: functional, organism-based; design: dose 25 mg/kg
Mus musculus [4] = assay: Antitumor activity against Ptc+/- Hic+/- mouse B837Tx cells allografted in NOD/SCID mouse assessed as tumor-free interval on 21 days post treatment at 25 mg/kg, po administered daily for 21 days; type: functional, organism-based; design: dose 25 mg/kg
[5] = Volume of distribution in cynomolgus monkey at 1 mg/kg, iv; type: ADME, organism-based, Macaca fascicularis; design: dose 1 mg/kg, route intravenous; conditions: in vivo
How it was run: as §1

[6] = Elimination half life in Sprague-Dawley rat at 1 mg/kg, iv; type: ADME, organism-based; design: dose 1 mg/kg, route intravenous; conditions: in vivo, read-out: beta t1/2 (converted)
How it was run: as §1

[7] = Elimination half life in cynomolgus monkey at 1 mg/kg, iv; type: ADME, organism-based, Macaca fascicularis; design: dose 1 mg/kg, route intravenous; conditions: in vivo, read-out: beta t1/2 (converted)
How it was run: as §1

[8] = Elimination half life in Beagle dog at 1 mg/kg, iv; type: ADME, organism-based, Canis lupus familiaris; design: dose 1 mg/kg, route intravenous; conditions: in vivo, read-out: beta t1/2 (converted)
How it was run: as §1

[9] = Oral bioavailability in Sprague-Dawley rat at 5 mg/kg; type: ADME, organism-based; conditions: in vivo
Mus musculus [10] = assay: Antitumor activity against Ptc+/- Hic+/- mouse B837Tx cells allografted in NOD/SCID mouse assessed as effect on recurrence rate on post treatment at 25 mg/kg, po administered daily for 21 days; type: functional, organism-based; design: dose 25 mg/kg
[11] = Oral bioavailability in cynomolgus monkey at 4 mg/kg; type: ADME, organism-based, Macaca fascicularis; conditions: in vivo
[12] = Volume of distribution in Sprague-Dawley rat at 1 mg/kg, iv; type: ADME, organism-based; design: dose 1 mg/kg, route intravenous; conditions: in vivo
How it was run: as §1

[13] = Elimination half life in CD1 mouse at 1 mg/kg, iv; type: ADME, organism-based; design: dose 1 mg/kg, route intravenous; conditions: in vivo, read-out: beta t1/2 (converted)
How it was run: as §1

[14] = Plasma clearance in CD1 mouse at 1 mg/kg, iv; type: ADME, organism-based; design: dose 1 mg/kg, route intravenous
How it was run: as §1

[15] = Oral bioavailability in CD1 mouse at 5 mg/kg; type: ADME, organism-based; conditions: in vivo
[16] = Toxicity in po dosed Ptc+/- Hic+/- mouse B837Tx cells allografted NOD/SCID mouse assessed as maximum tolerated dose after 5 days; type: organism-based; conditions: in vivo
How it was run: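 Tumor-bearing immunocompromised mice received repeat oral dosing for 5 days. MTD was defined as the dose tolerated by all animals (N = 3).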

[17] = Plasma clearance in cynomolgus monkey at 1 mg/kg, iv; type: ADME, organism-based, Macaca fascicularis; design: dose 1 mg/kg, route intravenous
How it was run: as §1

[18] = Plasma clearance in Sprague-Dawley rat at 1 mg/kg, iv; type: ADME, organism-based; design: dose 1 mg/kg, route intravenous
How it was run: as §1

[19] = Plasma clearance in Beagle dog at 1 mg/kg, iv; type: ADME, organism-based, Canis lupus familiaris; design: dose 1 mg/kg, route intravenous
How it was run: as §1

[20] = Oral bioavailability in Beagle dog at 4 mg/kg; type: ADME, organism-based, Canis lupus familiaris; conditions: in vivo
[21] = Volume of distribution in CD1 mouse at 1 mg/kg, iv; type: ADME, organism-based; design: dose 1 mg/kg, route intravenous; conditions: in vivo
How it was run: as §1

## CC1=C2C[C@H]3[C@@H](CC[C@@H]4Cc5nn(C)cc5C[C@@]43C)[C@@H]2CC[C@@]2(C1)O[C@@H]1C[C@H](C)CN[C@H]1[C@H]2C
[1]
  EC50: 0.054 µM
In vitro; liver microsomes
  half-life at 0.5 µM: 0.583 h

## CC1=C2C[C@H]3[C@@H](CC[C@@H]4Cc5n[nH]c(C(F)(F)F)c5C[C@@]43C)[C@@H]2CC[C@@]2(C1)O[C@@H]1C[C@H](C)CN[C@H]1[C@H]2C
[1]
  EC50: 0.17 µM
In vitro; liver microsomes
  half-life at 0.5 µM: 3.33 h

## CC1=C2C[C@H]3[C@@H](CC[C@@H]4Cc5nonc5C[C@@]43C)[C@@H]2CC[C@@]2(C1)O[C@@H]1C[C@H](C)CN[C@H]1[C@H]2C
[1]
  EC50: 0.23 µM
In vitro; liver microsomes
  half-life at 0.5 µM: 0.133 h

## CC1=C2C[C@H]3[C@@H](CC[C@@H]4C[C@@H](N)CC[C@@]43C)[C@@H]2CC[C@@]2(C1)O[C@@H]1C[C@H](C)CN[C@H]1[C@H]2C
[1]
  EC50: > 1 µM

## CC1=C2C[C@H]3[C@@H](CC[C@@H]4C[C@H](O)CC[C@@]43C)[C@@H]2CC[C@@]2(C1)O[C@@H]1C[C@H](C)CN[C@H]1[C@H]2C
[1]
  EC50: 0.009 µM
In vitro; liver microsomes
  half-life at 0.5 µM: 0.667 h

## CC1=C2C[C@H]3[C@@H](CCC4=CC(=O)CC[C@@]43C)[C@@H]2CC[C@@]2(C1)O[C@@H]1C[C@H](C)CN[C@H]1[C@H]2C
[2]
  Vd: 13.9 L/kg
[1]
  EC50: 0.3 µM
Mus musculus [3]
  Activity: inactive
Mus musculus [4]
  Activity: inactive
[5]
  Vd: 21.3 L/kg
[6]
  half-life: 1.7 h
[7]
  half-life: 2.4 h
[8]
  half-life: 2.2 h
[9]
  bioavailability: 13%
Mus musculus [10]
  Activity: inactive
[11]
  bioavailability: 69%
[12]
  Vd: 28 L/kg
[13]
  half-life: 3.5 h
[14]
  clearance: 60 mL/min/kg
[15]
  bioavailability: 79%
[16]
  MTD at 120 h: 25 mg/kg
[17]
  clearance: 103 mL/min/kg
[18]
  clearance: 207 mL/min/kg
[19]
  clearance: 78.3 mL/min/kg
[20]
  bioavailability: 7%
In vitro; microsomes
  half-life at 0.5 µM: 1.25 h
[21]
  Vd: 18 L/kg

## CC1=C2C[C@H]3[C@@H](CC[C@@H]4Cc5[nH][nH]c(=O)c5C[C@@]43C)[C@@H]2CC[C@@]2(C1)O[C@@H]1C[C@H](C)CN[C@H]1[C@H]2C
[1]
  EC50: 0.17 µM
In vitro; liver microsomes
  half-life at 0.5 µM: 1.67 h

## CC1=C2C[C@H]3[C@@H](CC[C@@H]4Cc5nocc5C[C@@]43C)[C@@H]2CC[C@@]2(C1)O[C@@H]1C[C@H](C)CN[C@H]1[C@H]2C
[1]
  EC50: 0.062 µM
In vitro; microsomes
  half-life at 0.5 µM: 0.133 h

## CC1=C2C[C@H]3[C@@H](CC[C@@H]4C[C@H](n5ccnn5)CC[C@@]43C)[C@@H]2CC[C@@]2(C1)O[C@@H]1C[C@H](C)CN[C@H]1[C@H]2C
[1]
  EC50: 0.024 µM
In vitro; liver microsomes
  half-life at 0.5 µM: 0.667 h

## CC1=C2C[C@H]3[C@@H](CC[C@@H]4Cc5nn(S(C)(=O)=O)cc5C[C@@]43C)[C@@H]2CC[C@@]2(C1)O[C@@H]1C[C@H](C)CN[C@H]1[C@H]2C
[1]
  EC50: 0.14 µM
In vitro; liver microsomes
  half-life at 0.5 µM: 3 h

## CO/N=C1\CC[C@@]2(C)[C@H](CC[C@H]3[C@@H]4CC[C@@]5(CC(C)=C4C[C@@H]32)O[C@@H]2C[C@H](C)CN[C@H]2[C@H]5C)C1
[1]
  EC50: 0.16 µM
In vitro; liver microsomes
  half-life at 0.5 µM: 0.917 h

## CC1=C2C[C@H]3[C@@H](CC[C@H]4CC(=O)CC[C@@]43C)[C@@H]2CC[C@@]2(C1)O[C@@H]1C[C@H](C)CN[C@H]1[C@H]2C
[1]
  EC50: 0.4 µM
In vitro; microsomes
  half-life at 0.5 µM: 1.25 h

## CO[C@H]1CC[C@@]2(C)[C@H](CC[C@H]3[C@@H]4CC[C@@]5(CC(C)=C4C[C@@H]32)O[C@@H]2C[C@H](C)CN[C@H]2[C@H]5C)C1
[1]
  EC50: 0.49 µM
In vitro; microsomes
  half-life at 0.5 µM: > 3.33 h

## CC1=C2C[C@H]3[C@@H](CC[C@@H]4Cc5nc(C)sc5C[C@@]43C)[C@@H]2CC[C@@]2(C1)O[C@@H]1C[C@H](C)CN[C@H]1[C@H]2C
[1]
  EC50: 0.27 µM
In vitro; liver microsomes
  half-life at 0.5 µM: 1.67 h
